Data on two compounds can be found in ChEMBL document CHEMBL5252546, “Salutaxel, a Conjugate of Docetaxel and a Muramyl Dipeptide (MDP) Analogue, Acts as Multifunctional Prodrug That Inhibits Tumor Growth and Metastasis” (J Med Chem, 2018).

The nature of series [1]: MRT in mouse plasma implanted with mouse 4T1 cells at 5.7 mg/kg,iv measured upto 72 hrs. It is filed as ADME, organism-based.
In series [2] the test system is 4T1. Briefly: Antitumor activity against mouse 4T1 cells implanted in BALB/c mouse assessed as decrease in tumor MMP9 expression level at 5.7 mg/kg,iv administrated once per week for 4 weeks by western blot assay. It is filed as functional, organism-based. The method in brief:
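4T1 cells injected into mammary fat pads of BALB/c mice. Saline vehicle or test article given iv once weekly for 4 weeks. Spleen, lung and tumor lysates immunoblotted for MMP2/MMP9 with β-actin as loading control. Bands averaged over five mice per group, representative of two independent experiments.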
(A western blot detects proteins with antibodies after separation by electrophoresis.)

Series [3] concerns 4T1. Briefly: Antitumor activity against mouse 4T1 cells implanted in BALB/c mouse assessed as decrease in serum TIMP-1 level at 5.7 mg/kg,iv administrated once per week for 4 weeks in presence of MDA-205 by ELISA. In kind it is functional, organism-based.
Series [4] is described as follows: Toxicity in BALB/c mouse injected with mouse 4T1 cells assessed as body weight loss at 5.7 mg/kg,iv administrated once per week for 4 weeks. The settings on record: in vivo, 672 h. It is filed as organism-based.
Series [5] can be described thus: Half life in mouse tumor implanted with mouse 4T1 cells at 5.7 mg/kg,iv measured upto 72 hrs. In kind it is ADME, organism-based, Neoplasm.
Series [6] in a line: AUC (0-t) in female rat at 2 mg/kg,iv measured upto 24 hrs. It is filed as ADME, organism-based. Further details: time < 24 hrs, dose 2 mg/kg, route iv. To be noted: in vivo. Summed up:
(§1)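 Single iv dose: rats 2, 4 or 8 mg/kg by intravenous injection; Beagle dogs 1, 2 or 4 mg/kg by intravenous infusion. Plasma concentration–time data were analysed by sex and pooled. Reported parameters: Cmax, Tmax, AUC0−t, AUC0−∞, MRT0−∞, t1/2, CL, Vss, given as mean ± SD.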

Series [7] relates to 4T1. Briefly: Antitumor activity against mouse 4T1 cells implanted in BALB/c mouse assessed as decrease in spleen MDSC cells at 10 mg/kg,iv measured after 28 days (reference value: 38%). The settings on record: time 28 day. It is filed as functional. Details: scale not given: the % may be the effect or the level left.
The next series deals with Cytochrome P450 2C8 (Homo sapiens, UniProt P10632). Briefly: Inhibition of CYP2C8 in human liver microsomes using probe substrate in presence of NADPH. It is filed as ADME, Microsome. On the technique in general: Liver microsomes are vesicles of endoplasmic reticulum, rich in cytochrome P450 enzymes.
Sequence of Cytochrome P450 2C8 (P10632 whole entry): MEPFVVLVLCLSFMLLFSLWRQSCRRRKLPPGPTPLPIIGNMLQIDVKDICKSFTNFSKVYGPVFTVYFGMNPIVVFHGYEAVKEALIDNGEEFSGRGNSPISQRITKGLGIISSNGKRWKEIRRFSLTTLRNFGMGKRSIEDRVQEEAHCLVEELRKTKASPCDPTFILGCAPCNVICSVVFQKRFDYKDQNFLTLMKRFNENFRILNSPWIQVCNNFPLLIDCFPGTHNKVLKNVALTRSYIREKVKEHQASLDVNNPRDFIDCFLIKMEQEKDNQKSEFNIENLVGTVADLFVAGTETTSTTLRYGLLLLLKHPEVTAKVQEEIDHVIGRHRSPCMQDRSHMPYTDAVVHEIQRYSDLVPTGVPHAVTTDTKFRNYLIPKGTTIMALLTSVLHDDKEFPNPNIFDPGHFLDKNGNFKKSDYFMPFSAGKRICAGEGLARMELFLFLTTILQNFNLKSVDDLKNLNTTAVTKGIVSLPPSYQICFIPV
Series [8] in a line: Clearance in female Beagle dog at 4 mg/kg,iv measured upto 24 hrs. It is filed as ADME, organism-based, Canis lupus familiaris. To be noted: in vivo. Summed up:
(§2)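 Beagle dogs were given a single iv infusion at 1, 2 or 4 mg/kg. Plasma parent drug and released docetaxel were followed over time. Cmax, Tmax, AUC, MRT, t1/2, CL and Vss were reported by sex and for all dogs combined.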

The nature of series [9]: Volume of distribution at steady state in rat at 4 mg/kg,iv measured upto 24 hrs. In kind it is ADME, organism-based. The settings on record: in vivo, read-out: Vdss.
A short description of series [10]: Drug concentration in plasma of rat assessed as docetaxel concentration at 2 to 8 mg/kg,iv measured upto 24 hrs. In kind it is ADME, organism-based. The settings on record: in vivo, dose 2-8 mg/kg. The method in brief:
(§3)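 Rats were given a single iv injection at 2, 4 or 8 mg/kg. Plasma parent drug and released docetaxel were followed over time. Cmax, Tmax, AUC, MRT, t1/2, CL and Vss were reported for males, females and all animals combined.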

Series [11] in a line: Prodrug conversion in mouse tumor implanted with mouse 4T1 cells assessed as Tmax of docetaxel at 4 mg/kg,iv measured upto 72 hrs. To be noted: in vivo. It is filed as ADME, organism-based, Neoplasm.
Series [12] in a line: AUC (0-infinity) in male rat at 8 mg/kg,iv measured upto 24 hrs. It is filed as ADME, organism-based. Details: dose 8 mg/kg, time < 24 hrs, route iv. To be noted: in vivo. The method in brief: as §1
A short description of series [13]: Toxicity in BALB/c mouse injected with mouse 4T1 cells assessed as decrease in body weight at 20 mg/kg,iv administrated once per week for 4 weeks. In kind it is organism-based. Details: scale not given: the % may be the effect or the level left. To be noted: in vivo, 672 h.
Series [14] is described as follows: Clearance in rat at 4 mg/kg,iv measured upto 24 hrs. In kind it is ADME, organism-based. To be noted: in vivo. The method in brief:
as §3

A short description of series [15]: Tmax in female rat at 4 mg/kg,iv measured upto 24 hrs. To be noted: in vivo. In kind it is ADME, organism-based.
Series [16] is described as follows: Prodrug conversion in mouse plasma implanted with mouse 4T1 cells assessed as MRT of docetaxel at 4 mg/kg,iv measured upto 72 hrs. In kind it is ADME, organism-based. To be noted: in vivo.
For a further series, the system named is BT-474. Briefly: Antiproliferative activity against human BT-474 cells assessed inhibition of cell growth incubated for 72 hrs by SRB assay. It is filed as functional, cell-based. The settings on record: BT-474, 72 h.
Another series has as its system MDA-MB-231. Briefly: Antiproliferative activity against human MDA-MB-231 cells assessed inhibition of cell growth incubated for 72 hrs by SRB assay. It is filed as functional, cell-based. To be noted: MDA-MB-231, 72 h. Background: In SRB staining, fixed cells bind dye roughly in proportion to their protein.
Series [17] can be described thus: MRT (0 to infinity) in female Beagle dog at 4 mg/kg,iv measured upto 24 hrs. In kind it is ADME, organism-based, Canis lupus familiaris. To be noted: in vivo.
The target of a further series is Cytochrome P450 2B6 (Homo sapiens, UniProt P20813). Briefly: Inhibition of CYP2B6 in human liver microsomes using probe substrate at 0.1 to 100 uM in presence of NADPH. The settings on record: dose 0.1-100 µM. It is filed as ADME, Microsome.
Sequence of Cytochrome P450 2B6 (P20813 whole entry): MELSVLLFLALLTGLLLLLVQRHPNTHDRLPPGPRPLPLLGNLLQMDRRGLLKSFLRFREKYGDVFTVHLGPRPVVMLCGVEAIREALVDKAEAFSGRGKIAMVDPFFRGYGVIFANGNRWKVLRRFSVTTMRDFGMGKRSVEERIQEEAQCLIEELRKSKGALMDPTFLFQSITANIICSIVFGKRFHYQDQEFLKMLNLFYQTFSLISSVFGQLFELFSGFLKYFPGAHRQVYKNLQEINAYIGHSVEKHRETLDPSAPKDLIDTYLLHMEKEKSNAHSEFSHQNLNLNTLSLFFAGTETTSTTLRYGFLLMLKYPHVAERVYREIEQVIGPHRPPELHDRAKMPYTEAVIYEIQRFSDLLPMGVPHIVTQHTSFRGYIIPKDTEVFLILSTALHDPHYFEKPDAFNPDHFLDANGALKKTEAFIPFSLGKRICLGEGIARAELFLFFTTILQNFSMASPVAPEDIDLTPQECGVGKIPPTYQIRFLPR
The nature of series [18]: Toxicity in BALB/c mouse xenografted with mouse 4T1 cells assessed as decrease in body weight at 10 mg/kg,iv administrated with doxorubicin combination once per week for 4 weeks. It is filed as organism-based. The settings on record: in vivo, 672 h.
A further series deals with MDA-MB-435. Briefly: Antiproliferative activity against human MDA-MB-435 cells assessed inhibition of cell growth incubated for 72 hrs by SRB assay. To be noted: MDA-MB-435, 72 h. In kind it is functional, cell-based.
Series [19] is described as follows: Toxicity in Beagle dog assessed as decrease in body temperature at 1 to 4 mg/kg,iv measured after 1 to 4 hrs. To be noted: in vivo, dose lower 1 mg/kg, time lower 1 hrs, dose upper 4 mg/kg, time upper 4 hrs. It is filed as organism-based, Canis lupus familiaris.
A short description of series [20]: Cmax in male Beagle dog at 1 mg/kg,iv measured upto 24 hrs. In kind it is ADME, organism-based, Canis lupus familiaris. Details: dose 1 mg/kg, time < 24 hrs, route iv. The settings on record: in vivo. The method in brief:
as §2

A short description of series [21]: Toxicity in Beagle dog assessed as decrease in blood pressure at 1 to 4 mg/kg,iv. In kind it is organism-based, Canis lupus familiaris. The settings on record: in vivo, dose 1-4 mg/kg.
Series [22] in a line: MRT (0 to infinity) in rat at 4 mg/kg,iv measured upto 24 hrs. It is filed as ADME, organism-based. The settings on record: in vivo.
The nature of series [23]: Cmax in male rat at 4 mg/kg,iv measured upto 24 hrs. It is filed as ADME, organism-based. Further details: time < 24 hrs, dose 4 mg/kg, route iv. The settings on record: in vivo. Summed up: as §3
Series [24] can be described thus: Clearance in female rat at 8 mg/kg,iv measured upto 24 hrs. It is filed as ADME, organism-based. To be noted: in vivo. Summed up: as §3

pIC50: −log10 of the molar value. The source made the active and inactive calls. The rule behind the calls is not given here.

A word on the MRT: it is a mean duration of stay, worked out from the concentration-time curve. As usually defined, the half-life is the time in which the quantity being followed falls by half. Usually AUC(0-t) stands for exposure summed from dosing to a finite time, without extrapolation to infinity. What is called pIC50 is the IC50 on a negative log10 scale, so that one unit is a factor of ten. By clearance is commonly meant the volume of plasma or blood freed of the substance per unit of time. As a reminder, the Tmax is the time from dosing to the highest level. The AUC(0-inf) is total exposure, with the tail of the curve extrapolated. The MRT inf is a mean duration of stay, worked out from the concentration-time curve. As usually defined, the Cmax is the peak of the concentration-time curve.

On to `CC(=O)O[C@@]12CO[C@@H]1C[C@H](O)[C@@]1(C)C(=O)[C@H](O)C3=C(C)[C@@H](OC(=O)[C@H](O)[C@@H](NC(=O)OC(C)(C)C)c4ccccc4)C[C@@](O)([C@@H](OC(=O)c4ccccc4)[C@H]21)C3(C)C` [DOCETAXEL ANHYDROUS], for which the MRT in series [1] was 137 min. For the same compound, in the series on 4T1 [2], the result was inactive. Also, in the series on 4T1 [3], the result was Active. In addition, the Activity result in series [4] is reported as “Non-Toxic”. Moreover, in [5], the half-life was 49.1 h.
`CC(=O)O[C@@]12CO[C@@H]1C[C@H](O)[C@@]1(C)C(=O)[C@H](O)C3=C(C)[C@@H](OC(=O)[C@H](OC(=O)CCC(=O)NCCCC[C@H](NC(=O)CC[C@@H](NC(=O)[C@H](C)NC(=O)/C=C/c4ccc(F)cc4Cl)C(N)=O)C(=O)O)[C@@H](NC(=O)OC(C)(C)C)c4ccccc4)C[C@@](O)([C@@H](OC(=O)c4ccccc4)[C@H]21)C3(C)C` displayed an exposure AUC(0-t) at 24 h in [6] of 4.32 µg·h/mL. Also, the Activity in the series on 4T1 [7] is recorded as 20.2%; in [13], 8%; in series [18], “Toxic”; in series [19] it was “Non-Toxic”; in series [21] it was “Toxic”. Also, the pIC50 was 5.00 at Cytochrome P450 2C8, 7.79 in the series on BT-474, 7.79 with MDA-MB-231 and 7.79 in the series with MDA-MB-435. The clearance in [8] worked out at 0.231 L/h/kg; in series [14], 0.253 L/h/kg; in series [24], 0.203 L/h/kg. Moreover, in series [9], the Vd was 0.076 L/kg. Also, the Drug uptake in [10] is 0.79%. Further, the time to peak (Tmax) was 30 min in series [11] and 4.98 min in series [15]. The compound further returned an AUC(0-inf) in series [12] of 52.8 µg·h/mL. Moreover, in series [16], the MRT was found to be 52.8 min. Further, the results for the mean residence time MRT inf in series [17] and in [22] were 26 min and 19.1 min, respectively. For the same compound, the “inhibition (INH)” value on Cytochrome P450 2B6 was “Not Active”. The figures for the Cmax in series [20] and in series [23] were 3.74 µg/mL and 37.9 µg/mL, respectively.
